# What was measured:
# Hepatitis B virus [1] = experiment: Antiviral activity against HBV infected in human HepG2(2.2.15) cells assessed as inhibition of viral DNA replication after 6 days by RT-PCR method; assay type: functional, organism-based; details: HepG2 2.2.15, 144 h
# Outline: (§1)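 HepG2 2.2.15 cells (stable HBV genome; DMEM, 10% FBS, G418 0.38 mg/mL) seeded 2×10^5/well, recovered 24 h, then compound in assay medium (single 20 or 4 μM, or dose series for IC50), medium changed every 2 days; after 6 days HBV DNA extracted and quantified by real-time PCR. Mean ± SD, ≥3 independent experiments in duplicate.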
# [2] = Selectivity index, ratio of CC50 for human HepG2(2.2.15) cells to IC50 for antiviral activity against HBV infected in human HepG2(2.2.15) cells assessed as inhibition of viral DNA replication; assay type: toxicity, cell-based; details: read-out: Ratio CC50/IC50
# Outline: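 SI calculated as CC50 (72 h MTT, HepG2 2.2.15) divided by IC50 for inhibition of HBV DNA replication measured by real-time PCR.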
# [3] = Cytotoxicity against human HepG2(2.2.15) cells assessed as reduction in cell viability after 72 hrs by MTT assay; assay type: cell-based
# Outline: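 Confluent HepG2 2.2.15 cells exposed to graded compound concentrations for 72 h alongside untreated controls on each plate; viability by MTT uptake, absorbance 490 nm relative to untreated cells; CC50 = concentration killing 50% of cells. Three replicates.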
# Hepatitis B virus [4] = experiment: Antiviral activity against HBV infected in human HepG2(2.2.15) cells assessed as inhibition of viral DNA replication at 20 uM after 6 days by RT-PCR method relative to control; assay type: functional; details: HepG2 2.2.15, 144 h; outline: as §1
# Hepatitis B virus [5] = experiment: Antiviral activity against HBV infected in human HepG2(2.2.15) cells assessed as inhibition of viral DNA replication at 4 uM after 6 days by RT-PCR method relative to control; assay type: functional; details: HepG2 2.2.15, 144 h; outline: as §1
# Hepatitis B virus [6] = experiment: Antiviral activity against lamivudine/entecavir resistant HBV harboring reverse transcriptase L180M/M204V/T184L mutant infected in human […] after 72 hrs by RT-PCR method; assay type: functional, organism-based
# Outline: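 HepG2 cells (2×10^5 per well) were plated, incubated overnight, then transiently transfected for 24 h with a plasmid carrying the full HBV genome with rtL180M + rtM204V + rtT184L. Medium was discarded, cells washed with PBS, then treated across a dose range in fresh medium for 72 h. Intracellular HBV DNA replicative intermediate was quantified by real-time PCR. IC50 is 50% inhibition of DNA replication.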
# Hepatitis B virus [7] = experiment: Antiviral activity against HBV infected in human […] cells assessed as inhibition of viral DNA replication at 1 uM after 72 hrs by RT-PCR method relative to control; assay type: functional
# Outline: (§2)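 HepG2 cells (2×10^5/well) transfected overnight-plated, 24 h with plasmid carrying wild-type or rtL180M+rtM204V+rtT184L resistant HBV; after PBS wash, fresh medium with lamivudine 100 μM, entecavir 10 μM, or test compounds 1 μM (one at 10 μM) for 72 h; replicative intermediate HBV DNA measured by real-time PCR.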
# [8] = Selectivity index, ratio of CC50 for human HepG2(2.2.15) cells to IC50 for antiviral activity against lamivudine/entecavir resistant HBV harboring reverse transcriptase L180M/M204V/T184L mutant infected in human HepG2(2.2.15) cells; assay type: toxicity, cell-based; details: read-out: Ratio CC50/IC50
# Outline: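 SI = CC50/IC50. CC50 comes from HepG2 2.2.15 cells grown to confluence and treated for 72 h, with MTT absorbance at 490 nm relative to untreated cells, in triplicate. IC50 comes from mutant-plasmid-transfected HepG2 cells treated for 72 h, with HBV DNA measured by real-time PCR.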
# Hepatitis B virus [9] = experiment: Antiviral activity against HBV infected in human HepG2(2.2.15) cells assessed as inhibition of intracellular viral pregenomic RNA expression at 1 uM after 6 days by TRIzol reagent based RT-PCR method relative to control; assay type: functional; details: HepG2 2.2.15, 144 h
# Outline: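 HepG2 2.2.15 cells at 6×10^5 per well treated 6 days at 1 μM; total cellular RNA extracted and intracellular HBV pgRNA quantified by real-time PCR.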
# [10] = biological target: T1, Protein P (Duck hepatitis B virus (strain Germany/DHBV-3) (DHBV)) (UniProt P0C691); experiment: (§3) Inhibition of DHBV reverse transcriptase polymerase activity expressed in reticulocyte system assessed as reduction in elongation of viral minus strand DNA in presence of [alpha32P]DNA
# T1 sequence (whole entry): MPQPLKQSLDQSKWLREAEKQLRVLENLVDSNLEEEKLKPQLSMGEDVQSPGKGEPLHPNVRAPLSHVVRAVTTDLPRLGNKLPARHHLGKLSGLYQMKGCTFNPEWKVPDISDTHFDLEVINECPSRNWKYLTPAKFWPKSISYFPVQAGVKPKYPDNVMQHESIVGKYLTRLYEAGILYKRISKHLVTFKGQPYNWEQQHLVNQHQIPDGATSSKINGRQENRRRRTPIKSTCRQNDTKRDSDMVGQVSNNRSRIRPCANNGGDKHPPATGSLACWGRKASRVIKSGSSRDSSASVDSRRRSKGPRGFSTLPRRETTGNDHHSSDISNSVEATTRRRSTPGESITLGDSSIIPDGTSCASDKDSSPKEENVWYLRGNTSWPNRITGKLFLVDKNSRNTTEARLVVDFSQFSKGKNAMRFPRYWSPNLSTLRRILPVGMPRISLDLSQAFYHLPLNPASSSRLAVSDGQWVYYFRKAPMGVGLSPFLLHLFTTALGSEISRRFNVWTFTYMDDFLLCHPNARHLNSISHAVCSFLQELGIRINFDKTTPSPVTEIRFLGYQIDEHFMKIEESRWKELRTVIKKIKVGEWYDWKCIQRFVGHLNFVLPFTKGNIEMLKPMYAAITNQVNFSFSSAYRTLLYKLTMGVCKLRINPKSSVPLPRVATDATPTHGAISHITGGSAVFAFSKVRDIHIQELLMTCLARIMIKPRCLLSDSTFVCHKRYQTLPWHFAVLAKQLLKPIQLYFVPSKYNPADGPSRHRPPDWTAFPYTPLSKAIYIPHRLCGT
# Outline: (§4)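 DHBV polymerase expressed in vitro in reticulocyte lysate; reverse transcriptase activity followed as [α32P]-dNTP incorporation into viral minus-strand DNA, with or without increasing inhibitor concentrations.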
# Protein P = biological target: T2, Protein P (Duck hepatitis B virus (strain Germany/DHBV-3) (DHBV), UniProt P0C691); experiment: as §3; outline: as §4
# T2 sequence (P0C691 whole entry): T1 sequence (whole entry)
# Hepatitis B virus [11] = experiment: Antiviral activity against lamivudine/entecavir resistant HBV harboring reverse transcriptase L180M/M204V/T184L mutant infected in human […] cells assessed as inhibition of viral DNA replication at 1 uM after 72 hrs by RT-PCR method relative to control; assay type: functional
# Outline: (§5)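 HepG2 cells (not 2.2.15) were transiently transfected for 24 h with a plasmid carrying the rtL180M + rtM204V + rtT184L mutant HBV genome, alongside wild-type. After a PBS wash, cells received a single concentration (1, 10 or 100 µM) in fresh medium for 72 h. HBV DNA replicative intermediate was measured by real-time PCR and compared with the wild-type group.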
# Hepatitis B virus [12] = experiment: Antiviral activity against HBV assessed as inhibition of viral DNA replication; assay type: functional, organism-based
# Outline: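 HepG2 cells transiently transfected with wild-type HBV genome, or the rtL180M+rtM204V+rtT184L lamivudine/entecavir-resistant mutant, for 24 h, washed, then exposed in dose-dependent manner; after 72 h HBV DNA replicative intermediate extracted and quantified by real-time PCR. IC50 = concentration giving 50% inhibition of DNA replication; mean ± SD of at least three independent experiments, duplicate measurements.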
# Hepatitis B virus [13] = experiment: Antiviral activity against HBV infected in human […] at 10 uM after 72 hrs by RT-PCR method relative to control; assay type: functional; outline: as §2
# Hepatitis B virus [14] = experiment: Antiviral activity against lamivudine/entecavir resistant HBV harboring reverse transcriptase L180M/M204V/T184L mutant infected in human […] at 10 uM after 72 hrs by RT-PCR method relative to control; assay type: functional; outline: as §5
SMILES,IC50 (Hepatitis B virus [1]) [µM],selectivity ratio [2],CC50 at 72 h [3] [µM],inhibition at 20 µM (Hepatitis B virus [4]) [%],also measured
O=C(N[C@H](CO)Cc1ccccc1)/C(NC(=O)c1ccccc1)=C(/Br)c1ccccc1Br,7.26,> 13.8,> 100,76.6,
O=C(N[C@H](CO)Cc1ccccc1)/C(=C\c1ccccc1)NC(=O)c1ccccc1F,,,> 100,51.4,
O=C(N[C@@H](Cc1ccccc1)C(=O)N1CCCCC1)c1ccccc1,,,> 100,42.3,
CN(C)CCOc1ccc(C[C@H](NC(=O)c2ccccc2)C(=O)N2CCCCC2)cc1,,,> 100,51.6,
CCN(CC)C(=O)[C@H](Cc1ccc(OCCN(C)C)cc1)NC(=O)c1ccccc1,,,> 100,17.5,
O=C(N[C@H](CO)Cc1ccccc1)/C(NC(=O)c1ccccc1)=C(/Br)c1ccccc1Cl,1.88,35.5,66.7,80.2,
N#Cc1ccc(/C(Br)=C(/NC(=O)c2ccccc2)C(=O)N[C@H](CO)Cc2ccccc2)cc1,5.5,18.2,> 100,75.1,
O=C(N[C@H](CO)Cc1ccccc1)/C(=C\c1ccccc1Cl)NC(=O)c1ccccc1,,,> 100,29.8,
N#Cc1ccc(/C=C(/NC(=O)c2ccccc2)C(=O)N[C@H](CO)Cc2ccccc2)cc1,,,> 100,10.2,
O=C(N[C@H](CO)Cc1ccccc1)/C(NC(=O)c1ccccc1)=C(/Br)c1ccc(Br)cc1,4.45,> 22.5,> 100,73.1,
O=C(N[C@H](CO)Cc1ccccc1)/C(=C\c1ccc(Br)cc1)NC(=O)c1ccccc1,,,72.7,,inhibition at 4 µM (Hepatitis B virus [5]): 39%
O=C(N[C@@H](Cc1ccc(O)cc1)C(=O)N1CCCCC1)c1ccccc1,,,> 100,19.5,
Cc1cccc(/C(Br)=C(/NC(=O)c2ccccc2)C(=O)N[C@H](CO)Cc2ccccc2)c1,0.46,> 217,> 100,87.6,IC50 (Hepatitis B virus [6]): 0.77 µM; inhibition at 1 µM (Hepatitis B virus [7]): 61.4%; selectivity ratio [8]: > 130; inhibition at 1 µM (Hepatitis B virus [9]): 49.4%; inhibition [10]: Dose-dependent effect; EC50 (Protein P): 34.2 µM; inhibition at 1 µM (Hepatitis B virus [11]): 65.9%
CN(C)CCOc1ccc(/C=C(/NC(=O)c2ccccc2)C(=O)N[C@H](CO)Cc2ccccc2)cc1,,,> 100,37.5,
O=C(N[C@H](CO)Cc1ccccc1)/C(=C\c1ccc(O)cc1)NC(=O)c1ccccc1,,,> 100,24.9,
O=C(N[C@H](CO)Cc1ccccc1)/C(=C\c1ccccc1Br)NC(=O)c1ccccc1,,,> 100,26.2,
CN(C)CCOc1ccc(C[C@H](NC(=O)c2ccccc2)C(=O)N2CCCC2)cc1,,,> 100,47.6,
O=C(N[C@H](CO)Cc1ccccc1)/C(NC(=O)c1ccccc1F)=C(/Br)c1ccccc1,2.44,41,> 100,76.4,
O=C(N[C@H](CO)Cc1ccccc1)/C(NC(=O)c1ccccc1)=C(/Br)c1ccccc1,3.86,> 25.9,> 100,77.6,
CN(C)CCOc1ccc(C[C@H](NC(=O)c2ccccc2)C(=O)N2CCOCC2)cc1,,,> 100,24.9,
CC(=O)OC[C@H](Cc1ccccc1)NC(=O)[C@H](Cc1ccccc1)NC(=O)c1ccccc1,,,> 100,60.6,IC50 (Hepatitis B virus [12]): 11.2 µM
CN(C)CCOc1ccc(/C(Br)=C(/NC(=O)c2ccccc2)C(=O)N[C@H](CO)Cc2ccccc2)cc1,0.14,153,21.4 to 28.7,,IC50 (Hepatitis B virus [6]): 0.32 µM; inhibition at 1 µM (Hepatitis B virus [7]): 79.6%; selectivity ratio [8]: 89.7; inhibition at 4 µM (Hepatitis B virus [5]): 99.5%; inhibition at 1 µM (Hepatitis B virus [11]): 80.1%
CN(C)CCOc1ccc(C[C@H](NC(=O)c2ccccc2)C(=O)N[C@H](CO)Cc2ccccc2)cc1,,,> 100,69.2,
C=C1[C@H](CO)[C@@H](O)C[C@@H]1n1cnc2c(=O)[nH]c(N)nc21 [ENTECAVIR],,,,,inhibition at 10 µM (Hepatitis B virus [13]): 95.7%; inhibition at 10 µM (Hepatitis B virus [14]): 17.9%
O=C(N[C@H](CO)Cc1ccccc1)/C(NC(=O)c1ccccc1)=C(/Br)c1ccc(O)cc1,2,19.5,34.3 to 39,,IC50 (Hepatitis B virus [6]): 2.97 µM; inhibition at 1 µM (Hepatitis B virus [7]): 34.8%; selectivity ratio [8]: 11.6; inhibition at 4 µM (Hepatitis B virus [5]): 63.2%; inhibition at 1 µM (Hepatitis B virus [11]): 43.2%
Cc1cccc(/C=C(/NC(=O)c2ccccc2)C(=O)N[C@H](CO)Cc2ccccc2)c1,,,> 100,15.8,

# From ChEMBL document CHEMBL4145455, “Design, synthesis and evaluation of novel phenyl propionamide derivatives as non-nucleoside hepatitis B virus inhibitors” (Eur J Med Chem, 2018)
